Results reported in PMC4956517 (Experimental hematology, 2016).
“Also recorded” adds a separate entry of the source.

Legend:
[1] = cited from earlier work
[2] = biological target: T1, hEPOR-Fc construct (EPOR extracellular domain-IgFc) (Homo sapiens, UniProt P19235); assay: Surface plasmon resonance; type: binding; settings: Biacore
T1 sequence (P19235 25-250 limits assumed): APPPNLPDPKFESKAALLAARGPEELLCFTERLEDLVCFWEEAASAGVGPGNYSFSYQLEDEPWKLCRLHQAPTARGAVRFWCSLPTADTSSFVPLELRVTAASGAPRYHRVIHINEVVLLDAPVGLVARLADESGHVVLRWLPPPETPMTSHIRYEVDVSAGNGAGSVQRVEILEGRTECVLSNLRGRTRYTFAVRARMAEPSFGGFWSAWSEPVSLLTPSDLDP

[3] = tested on: endogenous cell surface EPOR (UT7epo cells); assay: Flow cytometry of endogenous cell surface EPOR in UT7epo cells; type: cell-based, human; settings: versus rHu-EPO at matched doses (1.5U/mL vs 2.1 nM, 2.0 U/mL vs 2.8nM); days 4 and 8; antibody EC-c38.5; median and mean fluorescence intensities, clear statistical significance; n=3
EPOR transcript = assay: Quantitative RT-PCR of EPOR transcript levels; type: cell-based, human; settings: peginesatide vs rHu-EPO; data not shown
EPOR (UT7epo cells) = assay: Western blotting of EPOR forms in UT7epo cells; type: cell-based, human; settings: versus rHu-EPO
How it was run: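 UT7epo cells were cultured in test compound or rHu-EPO at varied, biologically matched doses. For extended time-courses, medium plus ligand was replaced daily. Western blots over the time-course were probed with rabbit monoclonal anti-hEPOR IC-c1.1, with anti-GAPDH as loading control.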

Row | Substance | TPO-reactive antibody formation ([1]; clinical trials, ref Basser 2002) | stability of binding to the EPOR ([2]; ECD-EPOR-Fc immobilized at 675 RU and 225 RU) | EPOR residence time, ratio to that of rHu-EPO ([2]; estimated, greater than that of rHu-EPO, immobilized ECD-EPOR-Fc) [fold] | allergenic side-effects ([1]; first-time recipients, ref Bennett, et al 2014) | anaphylactic reactions ([1]; ref Bennett, et al 2014) | cell surface EPOR levels [3] | EPOR transcript levels (EPOR transcript) | processing of the EPOR to lower molecular weight forms (EPOR (UT7epo cells); peginesatide as the EPOR ligand) | levels of full-length EPOR-68K receptor forms (EPOR (UT7epo cells); time-course, antibody IC-c1.1) | levels of lower molecular weight EPOR-36K form (EPOR (UT7epo cells); time-course, antibody IC-c1.1)
1 | rHu-TPO: Thrombopoietin (TPO); effective in stimulating megakaryocyte and platelet production | induce TPO- reactive antibody formation |  |  |  |  |  |  |  |  | 
2 | peginesatide |  | uniquely highly stable binding to the EPOR | 17.1 | can also somehow stimulate allergenic reactivity; also recorded: allergenic side-effects in certain first-time recipients | rare fatal anaphylaxis; also recorded: severe anaphylactic reactions infrequently experienced | notably elevated cell surface EPOR levels | no differential effects | observed trends towards apparent lessened processing of the EPOR to lower molecular weight forms | elevated levels of full-length EPOR-68K receptor forms | no such increases were observed
